Screens (PubChem BioAssay)
PvdQ inh = blocks Pseudomonas aeruginosa PvdQ acylase activity. purified PvdQ acylase, fluorescence plate reader. inhibition, % at 10 µM. 340,000 compounds, 0.063% hits; in the data active means inhibition above about 30%, passing the limit was not always enough;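 further: 0% = vehicle neutral wells and 100% = reference inhibitor wells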
ATG4B inh = blocks human ATG4B protease cleavage of LC3 substrate. ATG4B cleavage of LC3-PLA2, NBD-HPC fluorescence, 1 h. 340,000 compounds, 0.51% hits. AID 504462. inhibition, % at 8.33 µM. Q9Y4P1; in the data active means inhibition above about 40%
Target sequence (Q9Y4P1 whole entry, looked up): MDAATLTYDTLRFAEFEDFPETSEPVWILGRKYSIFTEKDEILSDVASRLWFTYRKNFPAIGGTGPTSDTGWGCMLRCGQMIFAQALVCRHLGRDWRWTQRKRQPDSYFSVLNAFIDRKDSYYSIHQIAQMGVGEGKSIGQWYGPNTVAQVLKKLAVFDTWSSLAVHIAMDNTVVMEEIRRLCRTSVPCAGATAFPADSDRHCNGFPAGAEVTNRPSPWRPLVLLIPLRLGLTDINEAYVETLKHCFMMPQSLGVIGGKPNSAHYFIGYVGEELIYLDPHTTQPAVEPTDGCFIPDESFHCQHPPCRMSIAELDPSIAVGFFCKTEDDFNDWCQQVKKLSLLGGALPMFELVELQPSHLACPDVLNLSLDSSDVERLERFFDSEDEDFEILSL
IMP-1 inh = inhibitors of Pseudomonas aeruginosa IMP-1 metallo-beta-lactamase; purified IMP-1, nitrocefin hydrolysis, epi-absorbance fluorescence; AID 1556; inhibition, % at 5.6 µM; 290,000 compounds, 0.45% hits;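 active means inhibition above the mean plus 3 SD of all compounds in the same screening run, cut at about 4.5% in these data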;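 further: 0% = IMP-1 with DMSO and 100% = DMSO wells lacking enzyme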
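Assay system: purified IMP-1; Quantity: IMP-1 0.2 nM before substrate addition; Medium: HEPES buffer pH 7.1 with ZnSO4 and Brij 35; Incubation: 15 min enzyme–compound preincubation, then 25 min nitrocefin reaction, 25 °C; Signal: fluorescence quenching readout, ex 480/em 530 nm; Controls: DMSO with and without IMP-1; Repeats: singlicate testing.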
VIM-2 inhibitor = blocks Pseudomonas aeruginosa VIM-2 metallo-beta-lactamase | purified VIM-2, nitrocefin hydrolysis, epi-absorbance fluorescence | AID 1527 | inhibition, % at 5.6 µM | 290,000 compounds, 0.89% hits;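 active means inhibition above the mean of all tested compounds plus 3 SD, cutoff set per screening run, cut at about 7.5% in these data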;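 further: red hydrolysis product quenches plate fluorescence so inhibitors raise well fluorescence; 0% = enzyme with DMSO and 100% = DMSO without enzyme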
HKDC1 inhibitor = HKDC1 (human) hexokinase inhibition. Q2TB90. recombinant HKDC1, G6PDH/diaphorase resazurin coupled fluorescence. inhibition, % at 20 µM. 340,000 compounds, 0.16% hits. AID 493160;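 active means inhibition above about 35% when tested at 20 µM, limit read from the data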;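 further: plate controls were DMSO wells with enzyme for no effect and DMSO wells lacking enzyme for full effect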
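Assay system: recombinant HKDC1 hexokinase; detection: coupled resazurin fluorescence, excitation 525 nm, emission 613 nm; benchmarks: DMSO-plus-enzyme-mix negative control, buffer-substituted positive control; compound dosing: single 20 µM dose; schedule: 90 min at room temperature in dark; also added: glucose plus 1 mM ATP as hexokinase substrates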
MIN6 prolif-1 = inducers of beta-cell replication in MIN6 cells | MIN6 cells proliferation, ATPlite luminescence, 48 h; cells starved in 0.2% serum; 100% = growth in 10% serum | proliferation, % at 10 µM | 330,000 compounds, 0.29% hits;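 active means compounds whose signal lies at least 3.5 SD above the mean of all wells on their plate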;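 further: 0% = DMSO-treated cells in low-serum medium and 100% = 10% serum control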
MIN6 prolif-2 = confirmation of inducers of beta-cell replication in MIN6 cells. proliferation increase, % at 50 µM. MIN6 beta-cell proliferation, ATPlite luminescence, 48 h; cells kept in 0.2% serum; scaled between 0.2% and 10% serum. 920 tested, under 10 active. shares compounds with MIN6 prolif-1;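 active means proliferation increase above 40% at any of the four tested concentrations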
Numbers without * were called inactive; x = no result shown. An excerpt weighted towards active compounds, which were near 2% of everything screened.

SMILES | PvdQ inh | ATG4B inh | IMP-1 inh | VIM-2 inhibitor | HKDC1 inhibitor | MIN6 prolif-1 | MIN6 prolif-2
O=C(Nc1ccc(F)cc1)c1ccccc1NS(=O)(=O)N1CCCC1 | 10.1 | -2.8 | -3.1 | -2.7 | 1.1 | 8.5* | -6.3
CCn1c(Oc2ccc(F)cc2)nc2c1c(=O)n(C)c(=O)n2C | -7.0 | -2.2 | -2.2 | -4.1 | -2.9 | 7.3* | 5.8
CC(C)Cn1nc(NC(=O)c2ccco2)c2cc3ccccc3nc21 | -16.1 | 7.2 | -1.8 | -1.9 | 4.8 | 6.8* | -2.3
CC[N+]1(CC(O)COC2CC(C)CC(C)(C)C2)CCOCC1 (stereo not drawn) | -3.3 | 0.1 | -1.0 | -1.5 | -2.7 | -3.0 | x
C=CCOc1ccc(-c2nc3c(c(=O)[nH]c(=O)n3CCC)n2CCCC)cc1 | -8.6 | -4.2 | 0.5 | -2.3 | -2.6 | 0.0* | 2.8
CN(C)c1ccc(/C=C/C(=O)c2ccc(O)cc2)cc1 | 4.2 | -2.5 | x | x | 3.2 | x | x
CC(C)(C)N(NC(=O)OCc1ccccc1)C(=O)c1ccccc1Cl | -11.6 | 6.8 | -2.4 | -2.5 | -3.8 | 0.0* | -4.2
Cc1ccc(NC(=S)Nc2cccc3cnccc23)cc1 | -15.1 | -7.2 | 0.2 | 4.4 | 8.3 | -3.8 | x
CCCc1c2ccccc2nc2ccccc12 | -13.4 | 7.4 | -3.1 | -3.5 | -4.0 | 7.2* | -5.7
Cc1cc(C)n(C(=O)COc2ccc([N+](=O)[O-])cc2)n1 | -6.5 | 2.9 | -2.2 | -4.0 | -7.9 | 5.3* | 3.9
Cc1ccc(-n2nc(C(=O)O)cc2-c2ccccc2Cl)cc1 | -7.6 | 1.8 | -0.6 | -1.5 | 1.5 | -0.5 | x
Oc1ccccc1OCc1nc2ccccc2s1 | 1.4 | -3.0 | -3.1 | -2.9 | -6.6 | 1.3 | x
COCCCn1c(C(=O)Nc2ccc3c(c2)OCO3)cc2c(=O)n3ccccc3nc21 | -1.6 | -1.0 | -3.3 | -0.3 | -2.9 | 6.4 | x
Nc1nc(Nc2ccc(Cl)cc2)nc(NCCO)c1[N+](=O)[O-] | x | -3.6 | -2.7 | -0.9 | 1.9 | 14.8* | 3.9
Cc1cccc(CC(=O)NCCS(=O)(=O)N2CCN(c3cccc(Cl)c3)CC2)c1 | -9.7 | 1.1 | x | x | 1.3 | -4.4 | x
O=C(NC1CCN(Cc2ccccc2)CC1)c1ccccc1 | 5.3 | 0.5 | -0.5 | -2.0 | 0.8 | 8.2* | -0.9
COCCn1c(-c2ccc3ccccc3c2)nc2c1c(=O)[nH]c(=O)n2CC(C)C | -6.8 | 1.8 | -1.7 | -4.1 | 1.2 | 9.0* | -5.9
CC(C)(C)c1ccc(C(=O)Cn2nc(C(=O)O)c3ccccc3c2=O)cc1 | -2.0 | 0.5 | -2.6 | -1.6 | -0.1 | -3.0 | x
CN(C(=O)CN1CCCCCC1)c1c(N)n(Cc2ccccc2)c(=O)[nH]c1=O | -8.5 | 2.9 | x | x | -0.8 | 11.7* | -3.8
O[C@@H](c1cc(C(F)(F)F)nc2c(C(F)(F)F)cccc12)[C@H]1CCCCN1 | -11.1 | 3.4 | x | x | -0.6 | -8.3 | x
CCCN1CCN(CCCNC(=O)C(CC)n2nc(C)c3sc4ccccc4c3c2=O)CC1 (stereo not drawn) | -8.7 | 5.3 | -2.5 | 0.9 | -9.2 | 0.3 | x
CCNc1nc(N)c(C(=C(C#N)C#N)c2ccccc2)s1 | -8.1 | -2.2 | -2.4 | 1.6 | 10.3 | 7.3* | -6.4
CNc1cc(CSc2ccc(Cl)cc2)nc(C)n1 | -1.8 | -2.7 | -2.9 | -1.5 | 10.2 | -1.5 | x
Cc1cc(C(=O)N/N=C/c2ccc(-c3cccc(Br)c3)o2)n[nH]1 | x | -2.5 | -3.8 | -1.7 | -5.8 | -3.0 | x
O=C(NCc1ccco1)C(c1ccco1)N(Cc1cccs1)C(=O)Cn1nnc2ccccc21 (stereo not drawn) | -14.0 | -16.8 | -1.9 | -0.3 | -1.3 | 8.0* | -0.4
SMILES | PvdQ inh | ATG4B inh | IMP-1 inh | VIM-2 inhibitor | HKDC1 inhibitor | MIN6 prolif-1 | MIN6 prolif-2
CCN(CC)C(=O)[C@]1(c2ccccc2)C[C@@H]1CN | x | x | -1.8 | -2.5 | x | 12.2* | 0.7
O=[N+]([O-])c1cn(-c2nc(-c3ccco3)cc(C(F)(F)F)n2)cn1 | 0.9 | -11.6 | 3.4 | -1.1 | -4.4 | 7.7* | -0.2
Cc1cccc(C)c1OCC(=O)Nn1c(COc2ccccc2)nc2ccccc2c1=O | -6.0 | -5.9 | -3.5 | -2.7 | -4.0 | 18.7* | 2.6
CCOc1ccccc1Nc1cc2n(c(=O)n1)CCc1cc(OC)c(OC)cc1-2 | -11.1 | -15.3 | -3.9 | 0.1 | -0.3 | 12.1* | -0.7
CCOc1ncccc1C(=O)OC(C)C(=O)Nc1ccc(Cl)cn1 (stereo not drawn) | -4.3 | 3.1 | x | x | 1.0 | 13.5* | -0.7
CCOC(=O)C1CSc2[nH]c(=O)sc2C1c1ccccc1 (stereo not drawn) | -9.7 | -12.7 | -2.8 | 0.6 | -0.6 | 11.7* | -3.9
CCN1C[C@@H]2[C@@H]3C(=O)N(Cc4ccccc4)C(=O)[C@@H]3[C@](C)(C1=O)N2C(=O)c1ccc(Cl)c(Cl)c1 | -16.3 | -13.6 | x | x | 2.0 | x | x
CCCn1c(-c2nonc2N)nc2ccccc21 | -0.6 | 4.0 | -3.3 | 0.8 | 2.6 | 9.0* | -0.6
CCCCNC(=S)NNC(=O)c1csc(C)c1CC | -6.5 | -1.4 | -0.8 | -4.3 | -11.2 | 0.0* | -2.3
Cn1c2ccccc2c(=O)c2cc(C#Cc3ccc(N)cc3)ccc21 | -10.6 | 4.4 | -2.8 | 1.8 | -1.7 | -6.3 | x
CCOc1ccc(OCC)c(NC(=O)C2CCN(S(=O)(=O)c3cccc4nonc34)CC2)c1 | -9.9 | -14.1 | -3.2 | -3.9 | -3.0 | 0.9 | x
Cc1cccn2c(=O)c(C=O)c(N3CCN(c4ccc(F)cc4)CC3)nc12 | -4.8 | 9.6 | -3.4 | -2.1 | 2.9 | 1.5 | x
O=C(NC(Cc1ccc(O)cc1)C(=O)N=Nc1c(O)[nH]c2ccccc12)c1ccccc1 (stereo not drawn) | 2.5 | -6.5 | x | x | 5.5 | x | x
Cc1cc(Nc2ccc(F)cc2Cl)n2nc(C)nc2n1 | -20.4 | -2.8 | -4.4 | 2.7 | -4.8 | -2.5 | x
CCN(C(=O)CSc1ncccn1)c1c(N)n(Cc2ccccc2)c(=O)[nH]c1=O | -12.2 | 0.7 | x | x | -2.9 | 15.9* | -2.3
COc1ccc(-c2cc(-c3cc(C)ccc3O)[nH]n2)cc1 | 2.6 | 2.5 | -1.9 | -4.6 | 2.0 | -5.2 | x
O=C1CS/C(=N/N=C/c2c[nH]c3ccccc23)N1 | x | 1.8 | -1.8 | -3.2 | -7.2 | -3.1 | x
COC(=O)c1ccc(NC(=O)c2cc(-c3ccccn3)nc3ccccc23)cc1 | -17.7 | -0.1 | -3.7 | -4.1 | -3.3 | 7.5* | 1.6
CCN(CC)c1nc(C)nc2c1sc(=S)n2C | -11.6 | 6.3 | -3.0 | -2.8 | -4.2 | 8.0* | -5.7
CC(C)(CN1CCc2ccccc2C1)NS(=O)(=O)c1ccccc1 | 6.4 | -7.2 | -2.1 | -1.3 | -7.5 | 7.7* | -5.5
COC(=O)c1ccccc1NC(=O)CSc1ccc(C)cc1 | -6.9 | -4.7 | -1.7 | -1.0 | 6.6 | 7.3* | -6.5
OCCNc1nc(-c2cccnc2)nc2ccccc12 | -14.3 | -2.9 | -0.6 | 2.1 | 1.2 | 2.1 | x
CN1C(=O)c2cccc3c(Br)ccc(c23)C1=O | x | -1.2 | x | x | 0.3 | 5.6 | x
